# Data reported in ChEMBL document CHEMBL1127737, “Characterization of two taxol photoaffinity analogues bearing azide and benzophenone-related photoreactive substituents in the A-ring side chain” (1994).
# pEC50: −log10 of the molar value.
# What was measured:
# J774 = assay: Concentration that inhibits the cell division by 50% after 72 h; format: functional; details: Mus musculus, J774, 72 h; read-out: ED50 (the source's name)
# How it was run: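 J774.2 murine macrophage-like cells (3×10^5 per 60-mm plate) incubated with a range of compound concentrations; viable cell number counted by Coulter counter after 72 h. ED50 taken as the concentration inhibiting cell division by 50%. Compounds dissolved in DMSO, final DMSO at most 0.2%.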
# [1] = Relative initial slope of the compound; format: functional
# How it was run: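 Calf brain microtubule protein, purified by two cycles of temperature-dependent assembly-disassembly. Assembly ran in 0.1 M MES, 1 mM EGTA, MgCl2 and 3 M glycerol, pH 6.6, at 35 °C and was followed by turbidity at 350 nm. Assembly extent and initial slope were expressed relative to taxol. DMSO vehicle was at most 1% final.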
# Tubulin (Bos taurus) = assay: Effect of compound on assembly property of microtubule protein. 1.5 mg/mL MTP + 15 uM compound
pEC50 (J774),SMILES,Relative initial slope [1],Assembly (Tubulin (Bos taurus)) [%]
6.55,CC(=O)O[C@H]1C(=O)[C@@]2(C)[C@H]([C@H](OC(=O)c3ccccc3)[C@]3(O)C[C@H](OC(=O)[C@H](O)[C@@H](NC(=O)c4ccc(N=[N+]=[N-])cc4)c4ccccc4)C(C)=C1C3(C)C)[C@]1(OC(C)=O)CO[C@@H]1C[C@@H]2O,84,
5.82,CC(=O)O[C@H]1C(=O)[C@@]2(C)[C@H]([C@H](OC(=O)c3ccccc3)[C@]3(O)C[C@H](OC(=O)[C@H](O)C(NC(=O)c4ccc(C(=O)c5ccccc5)cc4)c4ccccc4)C(C)=C1C3(C)C)[C@]1(OC(C)=O)CO[C@@H]1C[C@@H]2O (stereo not given in full),15,39
,Nc1nc2c(ncn2[C@@H]2O[C@H](COP(=O)(O)OP(=O)(O)OP(=O)(O)O)[C@@H](O)[C@H]2O)c(=O)[nH]1 [GUANOSINE TRIPHOSPHATE],65,70
7.05,CC(=O)O[C@H]1C(=O)[C@@]2(C)[C@H]([C@H](OC(=O)c3ccccc3)[C@]3(O)C[C@H](OC(=O)[C@H](O)[C@@H](NC(=O)c4ccccc4)c4ccccc4)C(C)=C1C3(C)C)[C@]1(OC(C)=O)CO[C@@H]1C[C@@H]2O [PACLITAXEL],100,100
